In ChEMBL document CHEMBL1143838, “Candida albicans and Candida dubliniensis respond differently to echinocandin antifungal agents in vitro” (2007):
Converted amounts (≈) assume the structure as drawn. *1 amine or outer side, *2 acyl side, *3 side chain or, on linkers, in order; H or OH if unused. Where a SMILES comes first, the peptide text is derived from it. Bridges are numbered along the chain shown (N, C = ends). [ ]: non-standard residue; d: D form. The star is where a group is joined. hTyr(3S-OH,4S-OH,3'-OSO3H) = N[C@H](C(=O)O)[C@H](O)[C@@H](O)c1ccc(O)c(OS(=O)(=O)O)c1; Orn(4R-OH,5R-OH) = O=C([C@H](C[C@@H](O)[C@@H](O)N[*:3])N[*:1])[*:2]; Pro(3S-OH,4S-Me) = C[C@H]1CN[C@H](C(=O)O)[C@H]1O; X1 = CCCCCOc1ccc(-c2cc(-c3ccc(C(=O)*)cc3)no2)cc1; Gln(3R-OH) = NC(=O)C[C@@H](O)[C@H](N)C(=O)O; Hyp = O=C(O)[C@@H]1C[C@@H](O)CN1

How the values were obtained:
Type in all cases: functional
[1] = system: Candida albicans; assay: Antifungal activity against Candida albicans T26 after 24 hrs by CLSI M27-A test
How it was run: (§1)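 CLSI M27-A broth microdilution with aqueous doubling dilutions of drug. Inoculum grown overnight at 30°C in NGY medium, then added to MOPS-buffered RPMI 1640 at an initial 10^3 yeasts/ml. Incubated 35°C for 24 h. MIC read visually as the lowest concentration giving a marked decrease in visible growth; paradoxical or trailing growth noted.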

[2] = system: Candida dubliniensis; assay: Antifungal activity against Candida dubliniensis B71507 after 24 hrs by EUCAST test
How it was run: (§2)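 Yeasts were grown overnight at 30°C in NGY, then inoculated at 10^5 yeasts/ml initial concentration into MOPS-buffered RPMI 1640 with 2% glucose containing aqueous doubling dilutions of drug. Plates were held at 35°C for 24 h. MICs came from triplicate spectrophotometric dose-response data at 50% and 80% growth-reduction endpoints. Trailing meant a >100-fold gap between these endpoints; paradoxical meant regrowth ≥5% above the curve minimum.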

[3] = system: Candida dubliniensis; assay: Antifungal activity against Candida dubliniensis B71507 after 24 hrs by CLSI M27-A test
How it was run: (§3)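 Broth microdilution with echinocandins as aqueous doubling dilutions. Yeasts were grown overnight at 30°C in NGY and seeded at 10^3 yeasts/ml initial concentration in MOPS-buffered RPMI 1640, then incubated at 35°C for 24 h. The MIC was read visually as the lowest concentration giving a marked decrease in visible growth; paradoxical or trailing growth was noted.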

[4] = system: Candida albicans; assay: Antifungal activity against Candida albicans JIMS101103 after 24 hrs by EUCAST test
How it was run: (§4)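 EUCAST broth microdilution with aqueous doubling dilutions of drug. Inoculum grown overnight at 30°C in NGY, then added to MOPS-buffered RPMI 1640 with 2% glucose at an initial 10^5 yeasts/ml. Incubated 35°C for 24 h. MICs taken from triplicate spectrophotometric dose-response data as 50% and 80% growth-reduction endpoints.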

[5] = system: Candida albicans; assay: Antifungal activity against Candida albicans SCS68858 after 24 hrs by EUCAST test; how it was run: as §4
[6] = system: Candida dubliniensis; assay: Antifungal activity against Candida dubliniensis SCS65875C after 24 hrs by CLSI M27-A test; how it was run: as §3
[7] = system: Candida albicans; assay: Antifungal activity against Candida albicans SCS140136P after 24 hrs by CLSI M27-A test; how it was run: as §1
[8] = system: Candida dubliniensis; assay: Antifungal activity against Candida dubliniensis Leic875 after 24 hrs by EUCAST test; how it was run: as §2
[9] = system: Candida dubliniensis; assay: Antifungal activity against Candida dubliniensis AMCC after 24 hrs by EUCAST test; how it was run: as §4
[10] = system: Candida dubliniensis; assay: Antifungal activity against Candida dubliniensis FS after 24 hrs by EUCAST test; how it was run: as §2
[11] = system: Candida albicans; assay: Antifungal activity against Candida albicans CAI4RI after 24 hrs by CLSI M27-A test; how it was run: as §1
[12] = system: Candida albicans; assay: Antifungal activity against Candida albicans T32 after 24 hrs by CLSI M27-A test; how it was run: as §1
[13] = system: Candida dubliniensis; assay: Antifungal activity against Candida dubliniensis 81/060 after 24 hrs by EUCAST test; how it was run: as §4
[14] = system: Candida albicans; assay: Antifungal activity against Candida albicans JIMS146204 after 24 hrs by CLSI M27-A test; how it was run: as §1
[15] = system: Candida dubliniensis; assay: Antifungal activity against Candida dubliniensis 75/043 after 24 hrs by EUCAST test; how it was run: as §4
[16] = system: Candida albicans; assay: Antifungal activity against Candida albicans NR4 after 24 hrs by EUCAST test; how it was run: as §4
[17] = system: Candida albicans; assay: Antifungal activity against Candida albicans T28 after 24 hrs by EUCAST test; how it was run: as §4
[18] = system: Candida dubliniensis; assay: Antifungal activity against Candida dubliniensis FS after 24 hrs by CLSI M27-A test; how it was run: as §3
[19] = system: Candida albicans; assay: Antifungal activity against Candida albicans SCS67023C after 24 hrs by CLSI M27-A test; how it was run: as §1
[20] = system: Candida dubliniensis; assay: Antifungal activity against Candida dubliniensis J931021 after 24 hrs by CLSI M27-A test; how it was run: as §3
[21] = system: Candida albicans; assay: Antifungal activity against Candida albicans NCPF6525 after 24 hrs by CLSI M27-A test; how it was run: as §1
[22] = system: Candida dubliniensis; assay: Antifungal activity against Candida dubliniensis 910Aa after 24 hrs by CLSI M27-A test; how it was run: as §1
[23] = system: Candida albicans; assay: Antifungal activity against Candida albicans T28 after 24 hrs by CLSI M27-A test; how it was run: as §1
[24] = system: Candida dubliniensis; assay: Antifungal activity against Candida dubliniensis IK after 24 hrs by EUCAST test; how it was run: as §2
[25] = system: Candida albicans; assay: Antifungal activity against Candida albicans CAI4RI after 24 hrs by EUCAST test; how it was run: as §4
[26] = system: Candida albicans; assay: Antifungal activity against Candida albicans SCS67023C after 24 hrs by EUCAST test; how it was run: as §4
[27] = system: Candida albicans; assay: Antifungal activity against Candida albicans SC5314 after 24 hrs by EUCAST test; details: SC5314, 24 h; how it was run: as §4
[28] = system: Candida dubliniensis; assay: Antifungal activity against Candida dubliniensis J931021 after 24 hrs by EUCAST test; how it was run: as §2
[29] = system: Candida dubliniensis; assay: Antifungal activity against Candida dubliniensis J930936 after 24 hrs by CLSI M27-A test; how it was run: as §3
[30] = system: Candida albicans; assay: Antifungal activity against Candida albicans NR2 after 24 hrs by CLSI M27-A test; how it was run: as §1
[31] = system: Candida albicans; assay: Antifungal activity against Candida albicans AM2003/0083 after 24 hrs by EUCAST test; how it was run: as §4
[32] = system: Candida albicans; assay: Antifungal activity against Candida albicans T32 after 24 hrs by EUCAST test; how it was run: as §4
[33] = system: Candida dubliniensis; assay: Antifungal activity against Candida dubliniensis J930936 after 24 hrs by EUCAST test; how it was run: as §2
[34] = system: Candida dubliniensis; assay: Antifungal activity against Candida dubliniensis SCS17154969-2 after 24 hrs by CLSI M27-A test; how it was run: as §3
[35] = system: Candida dubliniensis; assay: Antifungal activity against Candida dubliniensis SCSBB417709 after 24 hrs by EUCAST test; how it was run: as §2
[36] = system: Candida dubliniensis; assay: Antifungal activity against Candida dubliniensis Leic875 after 24 hrs by CLSI M27-A test; how it was run: as §3
[37] = system: Candida dubliniensis; assay: Antifungal activity against Candida dubliniensis AMCC after 24 hrs by CLSI M27-A test; how it was run: as §1
[38] = system: Pichia kudriavzevii; assay: Antifungal activity against Candida krusei ATCC 6258 after 24 hrs by CLSI M27-A test; details: ATCC 6258, 24 h
How it was run: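 Broth microdilution per CLSI M27-A. Drugs were prepared as aqueous doubling dilutions. Inoculum was grown overnight at 30°C in neopeptone-yeast extract-glucose medium, then added to MOPS-buffered RPMI 1640 at an initial 10^3 yeasts/ml. Plates were incubated at 35°C for 24 h. MIC was read visually as the lowest concentration giving a marked decrease in visible growth.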

[39] = system: Candida albicans; assay: Antifungal activity against Candida albicans Y109 after 24 hrs by EUCAST test; how it was run: as §4
[40] = system: Candida albicans; assay: Antifungal activity against Candida albicans JIMS146204 after 24 hrs by EUCAST test; how it was run: as §4
[41] = system: Candida dubliniensis; assay: Antifungal activity against Candida dubliniensis SCS17154969-1 after 24 hrs by EUCAST test; how it was run: as §2
[42] = system: Candida albicans; assay: Antifungal activity against Candida albicans NCPF6525 after 24 hrs by EUCAST test; how it was run: as §4
[43] = system: Candida albicans; assay: Antifungal activity against Candida albicans JIMS132203 after 24 hrs by CLSI M27-A test; how it was run: as §1
[44] = system: Candida albicans; assay: Antifungal activity against Candida albicans SC5314 after 24 hrs by CLSI M27-A test; details: SC5314, 24 h; how it was run: as §1
[45] = system: Candida albicans; assay: Antifungal activity against Candida albicans B06-341 after 24 hrs by CLSI M27-A test; how it was run: as §1

An MIC50 [1] of 1 µg/mL (≈ 0.787 µM), an MIC50 [2] of 0.063 µg/mL (≈ 0.0496 µM) and an MIC50 [3] of at most 0.032 µg/mL were found for `CCCCCOc1ccc(-c2cc(-c3ccc(C(=O)N[C@H]4C[C@@H](O)[C@@H](O)NC(=O)[C@@H]5[C@@H](O)[C@@H](C)CN5C(=O)[C@H]([C@H](O)CC(N)=O)NC(=O)[C@H]([C@H](O)[C@@H](O)c5ccc(O)c(OS(=O)(=O)O)c5)NC(=O)[C@@H]5C[C@@H](O)CN5C(=O)[C@H]([C@@H](C)O)NC4=O)cc3)no2)cc1` [MICAFUNGIN] (X1-[Orn(4R-OH,5R-OH)]T[Hyp][hTyr(3S-OH,4S-OH,3'-OSO3H)][Gln(3R-OH)][Pro(3S-OH,4S-Me)]; lactam 1-C) in this work. For the same compound, the MIC50 [4] was at most 0.032 µg/mL, the MIC50 [5] was at most 0.032 µg/mL and the MIC50 [6] was at most 0.032 µg/mL. The MIC50 [7] was at most 0.032 µg/mL, the MIC50 [8] was at most 0.032 µg/mL and the MIC50 [9] was at most 0.032 µg/mL. For the same compound, the MIC50 [10] was 0.063 µg/mL (≈ 0.0496 µM), the MIC50 [11] was 0.25 µg/mL (≈ 0.197 µM) and the MIC50 [12] was at most 0.032 µg/mL. It also gave an MIC50 [13] of at most 0.032 µg/mL, an MIC50 [14] of at most 0.032 µg/mL and an MIC50 [15] of at most 0.032 µg/mL. It also gave an MIC50 [16] of 0.5 µg/mL (≈ 0.394 µM), an MIC50 [17] of at most 0.032 µg/mL and an MIC50 [18] of at most 0.032 µg/mL. The MIC50 [19] was at most 0.032 µg/mL, the MIC50 [20] was at most 0.032 µg/mL and the MIC50 [21] was at most 0.032 µg/mL. For the same compound, the MIC50 [22] was at most 0.032 µg/mL, the MIC50 [23] was at most 0.032 µg/mL and the MIC50 [24] was at most 0.032 µg/mL. It also gave an MIC50 [25] of 0.5 µg/mL (≈ 0.394 µM), an MIC50 [26] of at most 0.032 µg/mL and an MIC50 [27] of at most 0.032 µg/mL. The MIC50 [28] was 0.063 µg/mL (≈ 0.0496 µM), the MIC50 [29] was at most 0.032 µg/mL and the MIC50 [30] was 0.25 µg/mL (≈ 0.197 µM). The MIC50 [31] was at most 0.032 µg/mL, the MIC50 [32] was at most 0.032 µg/mL and the MIC50 [33] was at most 0.032 µg/mL. For the same compound, the MIC50 [34] was at most 0.032 µg/mL, the MIC50 [35] was at most 0.032 µg/mL and the MIC50 [36] was at most 0.032 µg/mL. It also gave an MIC50 [37] of at most 0.032 µg/mL, an MIC50 [38] of 0.13 µg/mL (≈ 0.102 µM) and an MIC50 [39] of 0.25 µg/mL (≈ 0.197 µM). It also gave an MIC50 [40] of at most 0.032 µg/mL, an MIC50 [41] of 0.063 µg/mL (≈ 0.0496 µM) and an MIC50 [42] of at most 0.032 µg/mL. It also gave an MIC50 [43] of at most 0.032 µg/mL, an MIC50 [44] of at most 0.032 µg/mL and an MIC50 [45] of at most 0.032 µg/mL.
